Laboratory results published in ChEMBL document CHEMBL3734708, “Synthesis, cytotoxicity and antiviral evaluation of new series of imidazo[4,5-g]quinoline and pyrido[2,3-g]quinoxalinone derivatives” (Eur J Med Chem, 2015).

System: Human immunodeficiency virus 1
Assay: Antiviral activity against HIV-1 3B infected in human MT4 cells assessed as protection against virus-induced cytopathic effect after 4 days by MTT assay
Assay type: functional, organism-based
Conditions: Human immunodeficiency virus 1, 3B, MT4, 96 h
Procedure, shortened: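 MT-4 cells (1 × 10^4/well in RPMI) with or without serial compound dilutions, infected with HIV-1 at 100 CCID50 (m.o.i. 0.01). After 4 days at 37 °C, protection from cytopathogenicity read by MTT. EC50 by linear regression versus untreated controls; mean of three independent determinations.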

Row | SMILES | EC50
1 | c1csc(-c2nc3cc4cccnc4cc3n2C2CCCCC2)c1 | > 18 µM
2 | COc1nc2cc3cccnc3c(Cl)c2nc1-c1cccs1 | > 100 µM
3 | c1ccc(-c2nc3cc4cccnc4cc3n2C2CCCCC2)cc1 | > 50 µM

System: Human alphaherpesvirus 1
Assay: Antiviral activity against HSV-1 KOS ATCC VR- 1493 infected in african green monkey Vero-76 cells after 3 days by plaque reduction assay
Assay type: functional, organism-based
Conditions: Human alphaherpesvirus 1, KOS ATCC VR1493, Vero 76, 72 h

Row | SMILES | EC50
4 | c1csc(-c2nc3cc4cccnc4cc3n2C2CCCCC2)c1 | > 15 µM
5 | COc1nc2cc3cccnc3c(Cl)c2nc1-c1cccs1 | > 100 µM
6 | c1ccc(-c2nc3cc4cccnc4cc3n2C2CCCCC2)cc1 | > 35 µM

System: not listed separately
Assay: Cytotoxicity against MDBK cells assessed as reduction in cell viability after 72 hrs by MTT assay
Assay type: cell-based, Bos taurus
Conditions: cattle
Procedure, shortened: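 MDBK cells seeded at 6 × 10^5 cells/mL in MEM-E with L-glutamine, 1 mM sodium pyruvate, kanamycin and 10% horse serum. Mock-infected cultures held with serial compound dilutions at 37 °C, 5% CO2. MTT viability read after 72 h. 50% cytotoxic concentration from linear regression as % of untreated controls. Three independent determinations.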

Row | SMILES | CC50 at 72 h
7 | c1csc(-c2nc3cc4cccnc4cc3n2C2CCCCC2)c1 | > 100 µM
8 | COc1nc2cc3cccnc3c(Cl)c2nc1-c1cccs1 | > 100 µM
9 | c1ccc(-c2nc3cc4cccnc4cc3n2C2CCCCC2)cc1 | > 100 µM

Molecular target: not listed separately
Assay: Inhibition of BVDV RNA-dependent RNA polymerase pre-incubated for preincubated for 30 mins before GTP addition and measured after 120 mins by fluorescence based microplate reader assay
Parameters: species or system Bovine viral diarrhea virus 1
Conditions: not given
Procedure, shortened: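 His-tagged BVDV NS5BΔ24 (C-terminal 24 residues deleted) from E. coli, Ni-NTA purified, 500 ng/reaction. Assay uses poly(rC) 10 µg/mL template, oligo(rG)12 0.1 µg/mL primer and 80 µM GTP. Buffer is 20 mM Tris pH 7.0, 5 mM MgCl2, 25 mM NaCl, 1 mM DTT, 5% DMSO. Threefold compound dilutions, 30 min RT preincubation, 120 min at 37 °C, EDTA stop. Product read by PicoGreen fluorescence (ex 480/em 520), as % residual activity.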

Row | SMILES | IC50
10 | COc1nc2cc3cccnc3c(Cl)c2nc1-c1cccs1 | 0.64 µM

System: Bovine viral diarrhea virus 1
Assay: Antiviral activity against BVDV NADL ATCC VR-534 infected in MDBK cells assessed as protection against virus-induced cytopathic effect after 3 or 4 days by MTT assay
Assay type: functional, organism-based
Conditions: Bovine viral diarrhea virus isolates and strains, NADL ATCC VR-534, MDBK
Procedure, shortened: (§1)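 BHK-21 (YFV, Reo-1) or MDBK (BVDV) cells seeded at 5 × 10^4 or 3 × 10^4 cells/well and grown overnight to confluence. Monolayers infected at m.o.i. 0.01 in maintenance medium (MEM-Earle, 0.5% inactivated FBS). Serial compound dilutions added 2 h after infection; 37 °C for 3-4 days. Viability read by MTT. EC50 by linear regression versus untreated controls; mean of three determinations.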

Row | SMILES | EC50
11 | c1csc(-c2nc3cc4cccnc4cc3n2C2CCCCC2)c1 | 65 µM
12 | COc1nc2cc3cccnc3c(Cl)c2nc1-c1cccs1 | 1.3 µM
13 | c1ccc(-c2nc3cc4cccnc4cc3n2C2CCCCC2)cc1 | 29 µM

System: Yellow fever virus
Assay: Antiviral activity against YFV 17-D vaccine (Stamaril Pasteur J07B01) infected in BHK21 cells assessed as protection against virus-induced cytopathic effect after 3 or 4 days by MTT assay
Assay type: functional, organism-based
Conditions: BHK-21
Procedure, shortened: as §1

Row | SMILES | EC50
14 | c1csc(-c2nc3cc4cccnc4cc3n2C2CCCCC2)c1 | > 45 µM
15 | COc1nc2cc3cccnc3c(Cl)c2nc1-c1cccs1 | > 100 µM
16 | c1ccc(-c2nc3cc4cccnc4cc3n2C2CCCCC2)cc1 | > 100 µM

System: Human poliovirus 1 strain Sabin
Assay: Antiviral activity against Human poliovirus 1 strain Sabin 1 virus infected in african green monkey Vero-76 cells after 2 days by plaque reduction assay
Assay type: functional, organism-based
Conditions: Enterovirus C, 1, Vero 76, 48 h

Row | SMILES | EC50
17 | c1csc(-c2nc3cc4cccnc4cc3n2C2CCCCC2)c1 | > 15 µM
18 | COc1nc2cc3cccnc3c(Cl)c2nc1-c1cccs1 | > 100 µM
19 | c1ccc(-c2nc3cc4cccnc4cc3n2C2CCCCC2)cc1 | > 35 µM

System: Mammalian orthoreovirus 1
Assay: Antiviral activity against Reovirus 1 ATCC VR- 214 infected in BHK21 cells assessed as protection against virus-induced cytopathic effect after 3 or 4 days by MTT assay
Assay type: functional, cell-based
Conditions: Mammalian orthoreovirus 1, ATCC VR- 214, BHK-21
Procedure, shortened: as §1

Row | SMILES | EC50
20 | c1csc(-c2nc3cc4cccnc4cc3n2C2CCCCC2)c1 | > 45 µM
21 | COc1nc2cc3cccnc3c(Cl)c2nc1-c1cccs1 | > 100 µM
22 | c1ccc(-c2nc3cc4cccnc4cc3n2C2CCCCC2)cc1 | 67 µM

System: Coxsackievirus B5
Assay: Antiviral activity against CVB-5 virus Faulkner ATCC VR-185 infected in african green monkey Vero-76 cells after 3 days by plaque reduction assay
Assay type: functional, organism-based
Conditions: Enterovirus B, Faulkner ATCC VR-185, Vero 76, 72 h

Row | SMILES | EC50
23 | c1csc(-c2nc3cc4cccnc4cc3n2C2CCCCC2)c1 | > 15 µM
24 | COc1nc2cc3cccnc3c(Cl)c2nc1-c1cccs1 | > 100 µM
25 | c1ccc(-c2nc3cc4cccnc4cc3n2C2CCCCC2)cc1 | > 35 µM

System: not listed separately
Assay: Cytotoxicity against human MT4 cells assessed as reduction in cell proliferation after 96 hrs by MTT assay
Assay type: cell-based
Conditions: not given
Procedure, shortened: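 MT-4 cells in exponential growth seeded at 1 × 10^5 cells/mL in RPMI-1640 with 10% FBS and penicillin/streptomycin. Cultured with serial compound dilutions at 37 °C, 5% CO2. MTT viability after 96 h. CC50 by linear regression against untreated controls. Mean of three independent determinations.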

Row | SMILES | CC50 at 96 h
26 | c1csc(-c2nc3cc4cccnc4cc3n2C2CCCCC2)c1 | 18 µM
27 | COc1nc2cc3cccnc3c(Cl)c2nc1-c1cccs1 | > 100 µM
28 | c1ccc(-c2nc3cc4cccnc4cc3n2C2CCCCC2)cc1 | 50 µM

System: Vaccinia virus
Assay: Antiviral activity against VV Elstree ATCC VR-1549 infected in african green monkey Vero-76 cells after 3 days by plaque reduction assay
Assay type: functional, organism-based
Conditions: Orthopoxvirus vaccinia, Elstree ATCC VR-1549, Vero 76, 72 h

Row | SMILES | EC50
29 | c1csc(-c2nc3cc4cccnc4cc3n2C2CCCCC2)c1 | > 15 µM
30 | COc1nc2cc3cccnc3c(Cl)c2nc1-c1cccs1 | > 100 µM
31 | c1ccc(-c2nc3cc4cccnc4cc3n2C2CCCCC2)cc1 | > 35 µM

System: Respiratory syncytial virus
Assay: Antiviral activity against RSVA2 ATCC VR-1540 infected in african green monkey Vero-76 cells after 5 days by plaque reduction assay
Assay type: functional, organism-based
Conditions: human respiratory syncytial virus, A2 ATCC VR-1540, Vero 76, 120 h

Row | SMILES | EC50
32 | c1csc(-c2nc3cc4cccnc4cc3n2C2CCCCC2)c1 | > 15 µM
33 | COc1nc2cc3cccnc3c(Cl)c2nc1-c1cccs1 | > 100 µM
34 | c1ccc(-c2nc3cc4cccnc4cc3n2C2CCCCC2)cc1 | > 35 µM

System: not listed separately
Assay: Cytotoxicity against african green monkey Vero 76 cells assessed as reduction in cell viability after 48 to 96 hrs by MTT assay
Assay type: cell-based
Conditions: chlorocebus sabaeus
Procedure, shortened: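 Vero-76 cells plated at 4 × 10^5 cells/mL in D-MEM with L-glutamine, kanamycin and 10% FBS. Incubated with serial dilutions of test compounds at 37 °C, 5% CO2 for 48-96 h. Viability by MTT. CC50 by linear regression relative to untreated cells. Mean of three independent runs.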

Row | SMILES | CC50
35 | c1csc(-c2nc3cc4cccnc4cc3n2C2CCCCC2)c1 | 15 µM
36 | COc1nc2cc3cccnc3c(Cl)c2nc1-c1cccs1 | > 100 µM
37 | c1ccc(-c2nc3cc4cccnc4cc3n2C2CCCCC2)cc1 | 35 µM

System: Vesicular stomatitis virus
Assay: Antiviral activity against VSV Indiana ATCC VR-158 infected in african green monkey Vero-76 cells after 2 days by plaque reduction assay
Assay type: functional, organism-based
Conditions: Indiana ATCC VR-158, Vero 76, 48 h

Row | SMILES | EC50
38 | c1csc(-c2nc3cc4cccnc4cc3n2C2CCCCC2)c1 | > 15 µM
39 | COc1nc2cc3cccnc3c(Cl)c2nc1-c1cccs1 | > 100 µM
40 | c1ccc(-c2nc3cc4cccnc4cc3n2C2CCCCC2)cc1 | > 35 µM

System: not listed separately
Assay: Cytotoxicity against BHK21 cells assessed as reduction in cell viability after 72 hrs by MTT assay
Assay type: cell-based, Mesocricetus auratus, BHK-21
Conditions: hamster
Procedure, shortened: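 BHK cells seeded at 1 × 10^6 cells/mL in MEM-E with L-glutamine, 1 mM sodium pyruvate, kanamycin and 10% FBS. Mock-infected cells exposed to serial dilutions of compound at 37 °C, 5% CO2, run in parallel with the antiviral assays. Viability by MTT at 72 h. CC50 by linear regression vs untreated controls. Mean of three independent determinations.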

Row | SMILES | CC50 at 72 h
41 | c1csc(-c2nc3cc4cccnc4cc3n2C2CCCCC2)c1 | 45 µM
42 | COc1nc2cc3cccnc3c(Cl)c2nc1-c1cccs1 | > 100 µM
43 | c1ccc(-c2nc3cc4cccnc4cc3n2C2CCCCC2)cc1 | > 100 µM
